Results as given in ChEMBL document CHEMBL1221265, “Synthesis and in vitro antibacterial activity of novel fluoroquinolone derivatives containing substituted piperidines” (Bioorg Med Chem Lett, 2010).
Converted amounts (≈) assume the structure as drawn.

Tests used:
Staphylococcus aureus [1] = test: Antibacterial activity against Staphylococcus aureus ATCC 29213 after 18 to 24 hrs by agar dilution method; type: functional
Procedure, shortened: (§1)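 Agar dilution done to NCCLS recommendations. Plates incubated 18–24 h at 35 °C. MIC taken as the lowest concentration of compound that gave no visible bacterial growth.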

Staphylococcus aureus [2] = test: Antibacterial activity against methicillin-resistant Staphylococcus aureus 08-52 after 18 to 24 hrs by agar dilution method; type: functional
Procedure, shortened: (§2)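 Agar dilution MIC per NCCLS recommendations. MIC is the lowest concentration giving no visible bacterial growth after incubation at 35 °C for 18–24 h.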

[3] = test system: Staphylococcus epidermidis; test: Antibacterial activity against Staphylococcus epidermidis ATCC 12228 after 18 to 24 hrs by agar dilution method; type: functional; procedure, shortened: as §1
[4] = test system: Staphylococcus epidermidis; test: Antibacterial activity against methicillin-resistant Staphylococcus epidermidis 08-18 after 18 to 24 hrs by agar dilution method; type: functional; procedure, shortened: as §2
Streptococcus pneumoniae = test: Antibacterial activity against Streptococcus pneumoniae ATCC 49619 after 18 to 24 hrs by agar dilution method; type: functional; procedure, shortened: as §1
Streptococcus pyogenes = test: Antibacterial activity against Streptococcus pyogenes 06-1 after 18 to 24 hrs by agar dilution method; type: functional; procedure, shortened: as §1
Enterococcus faecalis = test: Antibacterial activity against Enterococcus faecalis ATCC 29212 after 18 to 24 hrs by agar dilution method; type: functional; procedure, shortened: as §1
Escherichia coli = test: Antibacterial activity against Escherichia coli 26 after 18 to 24 hrs by agar dilution method; type: functional; procedure, shortened: as §1
Klebsiella pneumoniae = test: Antibacterial activity against Klebsiella pneumoniae 7 after 18 to 24 hrs by agar dilution method; type: functional; procedure, shortened: as §1
Pseudomonas aeruginosa = test: Antibacterial activity against Pseudomonas aeruginosa 17 after 18 to 24 hrs by agar dilution method; type: functional; procedure, shortened: as §1
Shigella sonnei = test: Antibacterial activity against Shigella sonnei 51592 after 18 to 24 hrs by agar dilution method; type: functional; procedure, shortened: as §1
Enterobacter cloacae = test: Antibacterial activity against Enterobacter cloacae 45301 after 18 to 24 hrs by agar dilution method; type: functional; procedure, shortened: as §1
[5] = Cytotoxicity against african green monkey Vero cells after 48 hrs by CPE assay; type: cell-based; conditions: chlorocebus sabaeus

| SMILES | MIC (Staphylococcus aureus [1]) | MIC (Staphylococcus aureus [2]) | MIC [3] | MIC [4] | MIC (Streptococcus pneumoniae) | MIC (Streptococcus pyogenes) | MIC (Enterococcus faecalis) | MIC (Escherichia coli) | MIC (Klebsiella pneumoniae) | MIC (Pseudomonas aeruginosa) | MIC (Shigella sonnei) | MIC (Enterobacter cloacae) | CC50 at 48 h [5] |
| --- | --- | --- | --- | --- | --- | --- | --- | --- | --- | --- | --- | --- | --- |
| CO/N=C1/CCN(c2c(F)cc3c(=O)c(C(=O)O)cn4c3c2OC[C@@H]4C)CC1(C)CN (some centres not stated) | 1 µg/mL (≈ 2.31 µM) | 64 µg/mL (≈ 148 µM) | 2 µg/mL (≈ 4.62 µM) | 1 µg/mL (≈ 2.31 µM) | 128 µg/mL (≈ 296 µM) | 64 µg/mL (≈ 148 µM) | 128 µg/mL (≈ 296 µM) | 4 µg/mL (≈ 9.25 µM) | 128 µg/mL (≈ 296 µM) | 32 µg/mL (≈ 74 µM) | 8 µg/mL (≈ 18.5 µM) | 16 µg/mL (≈ 37 µM) | 177 µg/mL (≈ 409 µM) |
| CCO/N=C1/CCN(c2nc3c(cc2F)c(=O)c(C(=O)O)cn3C2CC2)CC1(C)CN (configuration not stated) | 0.25 µg/mL (≈ 0.579 µM) | 8 µg/mL (≈ 18.5 µM) | 0.5 µg/mL (≈ 1.16 µM) | 0.25 µg/mL (≈ 0.579 µM) | 4 µg/mL (≈ 9.27 µM) | 16 µg/mL (≈ 37.1 µM) | 4 µg/mL (≈ 9.27 µM) | 1 µg/mL (≈ 2.32 µM) | 1 µg/mL (≈ 2.32 µM) | 16 µg/mL (≈ 37.1 µM) | 1 µg/mL (≈ 2.32 µM) | 8 µg/mL (≈ 18.5 µM) | 44.2 µg/mL (≈ 102 µM) |
| CCO/N=C1/CCN(c2c(F)cc3c(=O)c(C(=O)O)cn(CCF)c3c2F)CC1(C)CN (configuration not stated) | 2 µg/mL (≈ 4.4 µM) | 64 µg/mL (≈ 141 µM) | 4 µg/mL (≈ 8.8 µM) | 4 µg/mL (≈ 8.8 µM) | 128 µg/mL (≈ 282 µM) | 128 µg/mL (≈ 282 µM) | 128 µg/mL (≈ 282 µM) | 16 µg/mL (≈ 35.2 µM) | 64 µg/mL (≈ 141 µM) | 128 µg/mL (≈ 282 µM) | 64 µg/mL (≈ 141 µM) | 64 µg/mL (≈ 141 µM) | 157 µg/mL (≈ 347 µM) |
| CCO/N=C1/CCN(c2c(F)cc3c(=O)c(C(=O)O)cn(C4CC4)c3c2F)CC1(C)CN (configuration not stated) | 0.125 µg/mL (≈ 0.279 µM) | 8 µg/mL (≈ 17.8 µM) | 0.25 µg/mL (≈ 0.557 µM) | 0.25 µg/mL (≈ 0.557 µM) | 8 µg/mL (≈ 17.8 µM) | 16 µg/mL (≈ 35.7 µM) | 2 µg/mL (≈ 4.46 µM) | 2 µg/mL (≈ 4.46 µM) | 2 µg/mL (≈ 4.46 µM) | 16 µg/mL (≈ 35.7 µM) | 2 µg/mL (≈ 4.46 µM) | 16 µg/mL (≈ 35.7 µM) | 62.5 µg/mL (≈ 139 µM) |
| CO/N=C1/CCN(c2c(F)cc3c(=O)c(C(=O)O)cn(C4CC4)c3c2F)CC1(C)CN (configuration not stated) | 0.25 µg/mL (≈ 0.575 µM) | 16 µg/mL (≈ 36.8 µM) | 0.25 µg/mL (≈ 0.575 µM) | 0.25 µg/mL (≈ 0.575 µM) | 32 µg/mL (≈ 73.7 µM) | 32 µg/mL (≈ 73.7 µM) | 64 µg/mL (≈ 147 µM) | 0.5 µg/mL (≈ 1.15 µM) | 64 µg/mL (≈ 147 µM) | 16 µg/mL (≈ 36.8 µM) | 1 µg/mL (≈ 2.3 µM) | 4 µg/mL (≈ 9.21 µM) | 88.4 µg/mL (≈ 203 µM) |
| CO/N=C1/CCN(c2nc3c(cc2F)c(=O)c(C(=O)O)cn3C2CC2)CC1(C)CN (configuration not stated) | 0.5 µg/mL (≈ 1.2 µM) | 8 µg/mL (≈ 19.2 µM) | 1 µg/mL (≈ 2.4 µM) | 0.25 µg/mL (≈ 0.599 µM) | 32 µg/mL (≈ 76.7 µM) | 8 µg/mL (≈ 19.2 µM) | 32 µg/mL (≈ 76.7 µM) | 0.5 µg/mL (≈ 1.2 µM) | 0.5 µg/mL (≈ 1.2 µM) | 8 µg/mL (≈ 19.2 µM) | 1 µg/mL (≈ 2.4 µM) | 4 µg/mL (≈ 9.58 µM) | 177 µg/mL (≈ 423 µM) |
| CCO/N=C1/CCN(c2c(F)cc3c(=O)c(C(=O)O)cn(CC)c3c2F)CC1(C)CN (configuration not stated) | 2 µg/mL (≈ 4.58 µM) | 16 µg/mL (≈ 36.7 µM) | 4 µg/mL (≈ 9.16 µM) | 2 µg/mL (≈ 4.58 µM) | 64 µg/mL (≈ 147 µM) | 64 µg/mL (≈ 147 µM) | 128 µg/mL (≈ 293 µM) | 16 µg/mL (≈ 36.7 µM) | 16 µg/mL (≈ 36.7 µM) | 128 µg/mL (≈ 293 µM) | 32 µg/mL (≈ 73.3 µM) | 128 µg/mL (≈ 293 µM) | 78.8 µg/mL (≈ 180 µM) |
| CCO/N=C1/CCN(c2nc3c(cc2F)c(=O)c(C(=O)O)cn3-c2ccc(F)cc2F)CC1(C)CN (configuration not stated) | 2 µg/mL (≈ 3.97 µM) | 128 µg/mL (≈ 254 µM) | 4 µg/mL (≈ 7.94 µM) | 2 µg/mL (≈ 3.97 µM) | 128 µg/mL (≈ 254 µM) | 64 µg/mL (≈ 127 µM) | > 128 µg/mL | 8 µg/mL (≈ 15.9 µM) | 64 µg/mL (≈ 127 µM) | 128 µg/mL (≈ 254 µM) | 16 µg/mL (≈ 31.8 µM) | 32 µg/mL (≈ 63.6 µM) | 78.8 µg/mL (≈ 156 µM) |
| CO/N=C1/CCN(c2c(F)cc3c(=O)c(C(=O)O)cn(CCF)c3c2F)CC1(C)CN (configuration not stated) | 2 µg/mL (≈ 4.54 µM) | 64 µg/mL (≈ 145 µM) | 4 µg/mL (≈ 9.08 µM) | 2 µg/mL (≈ 4.54 µM) | 128 µg/mL (≈ 291 µM) | 128 µg/mL (≈ 291 µM) | > 128 µg/mL | 8 µg/mL (≈ 18.2 µM) |  | 64 µg/mL (≈ 145 µM) | 16 µg/mL (≈ 36.3 µM) | 64 µg/mL (≈ 145 µM) | 315 µg/mL (≈ 715 µM) |
| CCn1cc(C(=O)O)c(=O)c2cc(F)c(N3CC/C(=N/OC)C(C)(CN)C3)c(F)c21 (configuration not stated) | 1 µg/mL (≈ 2.37 µM) | 32 µg/mL (≈ 75.8 µM) | 2 µg/mL (≈ 4.73 µM) | 2 µg/mL (≈ 4.73 µM) | 128 µg/mL (≈ 303 µM) | 64 µg/mL (≈ 152 µM) | 128 µg/mL (≈ 303 µM) | 8 µg/mL (≈ 18.9 µM) | 64 µg/mL (≈ 152 µM) | 64 µg/mL (≈ 152 µM) | 8 µg/mL (≈ 18.9 µM) | 32 µg/mL (≈ 75.8 µM) | 315 µg/mL (≈ 746 µM) |
| C[C@H]1COc2c(N3CCN(C)CC3)c(F)cc3c(=O)c(C(=O)O)cn1c23.C[C@H]1COc2c(N3CCN(C)CC3)c(F)cc3c(=O)c(C(=O)O)cn1c23.O [LEVOFLOXACIN] | 0.125 µg/mL | 16 µg/mL | 0.25 µg/mL | 0.125 µg/mL |  | 16 µg/mL | 0.5 µg/mL |  |  | 0.25 µg/mL | 1 µg/mL | 0.125 µg/mL | > 1000 µg/mL |
| CO/N=C1/CCN(c2nc3c(cc2F)c(=O)c(C(=O)O)cn3-c2ccc(F)cc2F)CC1(C)CN (configuration not stated) | 1 µg/mL (≈ 2.04 µM) | 128 µg/mL (≈ 262 µM) | 2 µg/mL (≈ 4.09 µM) | 2 µg/mL (≈ 4.09 µM) | 64 µg/mL (≈ 131 µM) | 64 µg/mL (≈ 131 µM) | > 128 µg/mL | 8 µg/mL (≈ 16.3 µM) | 128 µg/mL (≈ 262 µM) | 32 µg/mL (≈ 65.4 µM) | 8 µg/mL (≈ 16.3 µM) | 32 µg/mL (≈ 65.4 µM) | 88.4 µg/mL (≈ 181 µM) |
